Assay results reported in article PMC3579011 (Molecular cancer research : MCR, 2012).
Positions of bridges follow the written chain, without caps; N, C: chain ends. No end group written: not given here.

Legend:
[1] = test system: DU145, UMUC3 and J82 cells; assay: LDH release with autophagy inhibitor, DU145, UMUC3, J82; format: cell-based, human; settings: bafilomycin A1 40–400 nM added 1 hour prior to CLT1 (25 µg/ml) + FN, 24 hours
How it was run: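 DU145, UMUC3 and J82 cells at about 50% confluence received 40 to 400 nmol/L bafilomycin A1 plus test peptide with fibronectin for 24 h. Cell death was measured as LDH release using a cytotoxicity detection kit. Values were normalized to background death of control cells treated without peptide in the same medium.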

DU145 cells [2] = assay: LDH release cytotoxicity assay, DU145; format: cell-based
DU145 cells [3] = assay: Uptake of fluorescein-CLT1 by fluorescence microscopy, DU145; format: cell-based, human; settings: nocodazole 10 µM, 24 hours, versus DMSO
How it was run: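 DU145 cells were grown on vitronectin-coated coverslips and exposed 24 h to fluorescein-conjugated peptide alone or with nocodazole, with DMSO as vehicle. Cells were fixed in 4% paraformaldehyde and stained with DAPI. Uptake was scored by fluorescence microscopy at ×40 as the percentage of peptide-positive cells per optical field.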

[4] = test system: primary human bladder epithelial cells (HBEC); assay: LDH release cytotoxicity assay, primary bladder epithelial cells; format: cell-based; settings: CLT1 75 µg/ml, 24 hours
How it was run: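 Primary human bladder epithelial cells were kept in serum-free Prostalife basal medium with supplements at 37°C and 5% CO2, and treated at about 50% confluence. Peptide diluted in water was added for 24 h in 2% serum alone, or with fibronectin or fibrinogen. Cell death was read as LDH release, expressed as a percentage of maximal release from camptothecin plus 100 nmol/L staurosporine.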

[5] = test system: bladder tumor cells (J82, T24, UMUC3, TCCSUP); assay: LDH release cytotoxicity assay, bladder tumor cells; format: cell-based; settings: CLT1 75 µg/ml, 24 hours; even in the presence of urine
[6] = test system: 786-0 kidney cancer cells; assay: CLT1-induced cell death, 786-0; format: cell-based, human
[7] = test system: cathepsin D (lysosome leakage) in DU145, UMUC3 and J82 tumor cells; assay: Cathepsin D in cytosolic fraction; format: cell-based, human; settings: CLT1 75 µg/ml, 24 hours
How it was run: (§1)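 Cells were lysed by subcellular protein fractionation to obtain the cytoplasmic fraction, or in 2× SDS sample buffer. Proteins were run on SDS-PAGE and transferred to PVDF, with 0.05% Ponceau S staining to check equal loading. Blots were blocked in 5% BSA and probed overnight at 4°C with anti-cathepsin D or anti-LC3B, then detected with peroxidase-conjugated anti-rabbit or anti-mouse IgG and enhanced chemiluminescence.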

[8] = test system: LC3 in UMUC3 and J82 cells; assay: LC3 conversion; format: cell-based, human; settings: CLT1 25 µg/ml, 2% serum + FN, 24 hours
How it was run: as §1

angiogenic endothelium = settings: cited from earlier work
[9] = test system: bladder and prostate tumor cells; assay: Internalization of fluorescein-CLT1 with fibronectin or fibrinogen; format: cell-based, human; settings: FN or FG each 30 µg/ml
How it was run: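 Cells were grown on vitronectin-coated coverslips and incubated 24 h with fluorescein-conjugated peptide in 2% serum with fibronectin or fibrinogen. They were then fixed in 4% paraformaldehyde and mounted in DAPI-containing medium. Internalization was scored by fluorescence microscopy at ×40 as the percentage of peptide-positive cells per optical field.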

[10] = test system: human bladder (J82, T24, UMUC3, TCCSUP), prostate (DU145), kidney (RCC4), breast (MDA-MB-231) and lung (A549) tumor cell lines; assay: LDH release cytotoxicity assay, panel of tumor cell lines; format: cell-based; settings: without CLT1

Compound: CO/C1=C\C(C)=C\[C@@H](C)[C@@H](O)[C@@H](C)C/C(C)=C/C=C/[C@H](OC)[C@@H]([C@@H](C)[C@@H](O)[C@H](C)[C@@]2(O)C[C@@H](O)[C@H](C)[C@@H](C(C)C)O2)OC1=O [bafilomycin A1, Bafilomycin A1]
- effect on CLT1 cytotoxicity (LDH release) [1]: significantly reduced

Compound: COC(=O)Nc1nc2ccc(C(=O)c3cccs3)cc2[nH]1 [nocodazole, reference compound]
- effect on CLT1 cytotoxicity (LDH release) (DU145 cells [2]; nocodazole 10 µM, CLT1 75 µg/ml, 24 hours, versus DMSO): significantly reduced
- effect on CLT1 uptake (DU145 cells [3]): inhibited

Compound: CGLIIQKNEC (disulfide 1-10 (inferred)) [CLT1]
- CLT1 concentration at which cytotoxicity reached a plateau (DU145 cells [2]; CLT1 7.5–150 µg/ml, 2% serum + 30 µg/ml fibronectin, 24 hours, LDH release): 75 µg/mL
- cell death in the absence of plasma fibronectin (DU145 cells [2]; prostate tumor cells, FN-depleted serum): minimal cell death
- cytotoxic activity in primary bladder epithelial cells [4]: largely inactive
- cell death of bladder cancer cells [5]: extensive cell death
- sensitivity to CLT1-induced cell death [6]: largely resistant
- cathepsin D in cytoplasmic fraction (indicator for lysosome leakage) [7]: increased concentrations
- LC3 conversion (autophagy marker) [8]: causes LC3 conversion
- anti-angiogenic activity in vivo (angiogenic endothelium): strong anti-angiogenic activity

Compound: fibrinogen
- effect on CLT1 uptake / internalization [9]: largely prevents

Compound: fibronectin
- effect of protein alone on tumor cell fate [10]: no effect
- fibronectin concentration at which CLT1 cytotoxicity occurred (DU145 cells [2]; FN-depleted serum, CLT1 75 µg/ml, FN 3–100 µg/ml, within 24 hours, LDH release): 10 µg/mL
- effect on CLT1 uptake / internalization [9]: supports
